Square brackets hold non-standard residues; d marks the D form. Peptide text beside a SMILES is read from it. * marks the point of attachment. ξ: configuration not given here. Hydrocinnamoyl = O=C(CCc1ccccc1)*; ξαMeF = CC(N)(Cc1ccccc1)C(=O)O; PhAc = O=C(Cc1ccccc1)*; Bz = O=C(c1ccccc1)*
How the values were obtained:
Canis familiaris [1] = test: Renal vasodilator activity in anesthetized dogs and percent change in heart rate (HR) was determined at 3 ug/kg min; assay type: functional, Canis lupus familiaris
Method in brief: (§1)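 Primary screen in anesthetized dogs (7-17 kg). Drug infused separately at 3, 30 and 300 µg/(kg min), each infusion lasting 5 min, at about 15-min intervals. Read-outs are renal blood flow, mean arterial blood pressure, heart rate, and RVR (MABP / mean RBF), as percent change. Significance thresholds are defined per number of dogs; n = 1-3 dogs.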

Canis familiaris [2] = test: Renal vasodilator activity in anesthetized dogs and percent change in heart rate (HR) was determined at 30 ug/kg min; assay type: functional, Canis lupus familiaris; method in brief: as §1
Canis familiaris [3] = test: Renal vasodilator activity in anesthetized dogs and percent change in heart rate (HR) was determined at 300 ug/kg min; assay type: functional, Canis lupus familiaris; method in brief: as §1
Canis familiaris [4] = test: Renal vasodilator activity in anesthetized dogs and percent change in mean arterial blood pressure (MABP) was determined at 3 ug/kg min; assay type: functional, Canis lupus familiaris; method in brief: as §1
Canis familiaris [5] = test: Renal vasodilator activity in anesthetized dogs and percent change in mean arterial blood pressure (MABP) was determined at 30 ug/kg min; assay type: functional, Canis lupus familiaris; method in brief: as §1
Canis familiaris [6] = test: Renal vasodilator activity in anesthetized dogs and percent change in mean arterial blood pressure (MABP) was determined at 300 ug/kg min; assay type: functional, Canis lupus familiaris; method in brief: as §1
Canis familiaris [7] = test: Renal vasodilator activity in anesthetized dogs and percent change in renal blood flow (RBF) was determined at 3 ug/kg min; assay type: functional, Canis lupus familiaris, Kidney; method in brief: as §1
Canis familiaris [8] = test: Renal vasodilator activity in anesthetized dogs and percent change in renal blood flow (RBF) was determined at 30 ug/kg min; assay type: functional, Canis lupus familiaris, Kidney; method in brief: as §1
Canis familiaris [9] = test: Renal vasodilator activity in anesthetized dogs and percent change in renal blood flow (RBF) was determined at 300 ug/kg min; assay type: functional, Canis lupus familiaris, Kidney; method in brief: as §1
Canis familiaris [10] = test: Renal vasodilator activity in anesthetized dogs and percent change in renal vascular resistance (RVR) was determined at 3 ug/kg min; assay type: functional, Canis lupus familiaris; method in brief: as §1
Canis familiaris [11] = test: Renal vasodilator activity in anesthetized dogs and percent change in renal vascular resistance (RVR) was determined at 300 ug/kg min; assay type: functional, Canis lupus familiaris; method in brief: as §1
Canis familiaris [12] = test: Renal vasodilator activity in anesthetized dogs and percent change in renal vascular resistance (RVR) was determined at 30 ug/kg min; assay type: functional, Canis lupus familiaris; method in brief: as §1
Canis familiaris [13] = test: In vivo percent change in renal blood flow at 30 ug/Kg/min.; assay type: functional, Canis lupus familiaris, Kidney; method in brief: as §1
Canis familiaris [14] = test: Renal vasodilator activity in anesthetized dogs and percent change in renal vascular resistance (RVR) was determined at 30 ug/Kg/min; assay type: functional, Canis lupus familiaris; method in brief: as §1
Canis familiaris [15] = test: In vivo percent change in canine heart rate at 3 ug/Kg/min.; assay type: functional, Canis lupus familiaris; method in brief: as §1
Canis familiaris [16] = test: In vivo percent change in canine heart rate at 30 ug/Kg/min.; assay type: functional, Canis lupus familiaris; method in brief: as §1
Canis familiaris [17] = test: In vivo percent change in canine heart rate at 300 ug/Kg/min.; assay type: functional, Canis lupus familiaris; method in brief: as §1
Canis familiaris [18] = test: In vivo percent change in canine mean arterial blood pressure (MABP) at 3 ug/Kg/min.; assay type: functional, Canis lupus familiaris; method in brief: as §1
Canis familiaris [19] = test: In vivo percent change in canine mean arterial blood pressure (MABP) at 30 ug/Kg/min.; assay type: functional, Canis lupus familiaris; method in brief: as §1
Canis familiaris [20] = test: In vivo percent change in canine mean arterial blood pressure (MABP) at 300 ug/Kg/min.; assay type: functional, Canis lupus familiaris; method in brief: as §1
Canis familiaris [21] = test: In vivo percent change in canine renal blood flow (RBF) at 3 ug/Kg/min.; assay type: functional, Canis lupus familiaris, Kidney; method in brief: as §1
Canis familiaris [22] = test: In vivo percent change in canine renal blood flow (RBF) at 300 ug/Kg/min.; assay type: functional, Canis lupus familiaris, Kidney; method in brief: as §1
Canis familiaris [23] = test: In vivo percent change in canine renal vascular resistance (RVR) at 3 ug/Kg/min.; assay type: functional, Canis lupus familiaris; method in brief: as §1
Canis familiaris [24] = test: In vivo percent change in canine renal vascular resistance (RVR) at 300 ug/Kg/min.; assay type: functional, Canis lupus familiaris; method in brief: as §1

Structure (SMILES) | Change (Canis familiaris [1]) | Change (Canis familiaris [2]) | Change (Canis familiaris [3]) | Change (Canis familiaris [4]) | Change (Canis familiaris [5]) | Change (Canis familiaris [6]) | Change (Canis familiaris [7]) | Change (Canis familiaris [8]) | Change (Canis familiaris [9]) | Change (Canis familiaris [10]) | Change (Canis familiaris [11]) | Change (Canis familiaris [12]) | also measured
N=C(N)NCCC[C@H](NC(=O)[C@@H](Cc1ccccc1)NC(=O)[C@@H]1CCCN1C(=O)CCCc1ccccc1)C(=O)O | -3% | 0% | -2% | 0% | 1% | 0% | 3% | 2% | 4% | -3% | -4% | -1% | –
N=C(N)NCCC[C@H](NC(=O)[C@H](Cc1ccccc1)NC(=O)[C@@H]1CCCN1C(=O)c1ccccc1)C(=O)O (Bz-Pro-Phe-Arg-OH) | 0% | 0% | 0% | 4% | 1% | 0% | 3% | 0% | -10% | 2% | 11% | 0% | –
CC(Cc1ccccc1)(NC(=O)[C@@H]1CCCN1C(=O)CCCc1ccccc1)C(=O)N[C@@H](CCCN=C(N)N)C(=O)O (stereo partly specified) | -3.6% | 0% | -1% | 3% | 2.8% | 1% | 0% | 4.6% | 1% | 3% | 0% | -1.8% | –
N=C(N)NCCC[C@H](NC(=O)[C@H](Cc1ccccc1)NC(=O)[C@@H]1CCCN1)C(=O)O (H-Pro-Phe-Arg-OH) | -6% | 3% | 6% | -1% | 1% | -4% | 4% | 3% | -3% | -5% | 0% | -2% | –
Cl.NCCCNC(=O)[C@@H]1Cc2ccccc2CN1C(=O)CCCc1ccc(O)cc1 | 1% | -2% | -1% | -2% | -1% | -2% | 3% | 6% | 5% | -6% | -6% | -6% | –
CC(Cc1ccccc1)(NC(=O)[C@@H]1CCCN1C(=O)Cc1ccccc1)C(=O)N[C@@H](CCCN=C(N)N)C(=O)O (stereo partly specified) (PhAc-Pro-[ξαMeF]-Arg-OH) | 9% | -2% | 0% | 0% | 0% | 5% | 4% | 0% | -2% | -4% | 7% | 0% | –
COc1ccc(CC(C)(NC(=O)[C@@H]2CCCN2C(=O)CCCc2ccc(O)cc2)C(=O)NCCCN)cc1OC.Cl (stereo partly specified) | – | – | – | – | – | – | – | – | – | – | – | – | Change (Canis familiaris [13]): 16.5%; Change (Canis familiaris [14]): -15.5%; Change (Canis familiaris [15]): 0.5%; Change (Canis familiaris [16]): -1%; Change (Canis familiaris [17]): 1.5%; Change (Canis familiaris [18]): 1.5%; Change (Canis familiaris [19]): -2%; Change (Canis familiaris [20]): -1.5%; Change (Canis familiaris [21]): 13.5%; Change (Canis familiaris [22]): 10.5%; Change (Canis familiaris [23]): -11%; Change (Canis familiaris [24]): -10%
CC(Cc1ccccc1)(NC(=O)[C@@H]1CCCN1C(=O)CCCc1ccc(O)cc1)C(=O)N[C@@H](CCCN=C(N)N)C(=O)O (stereo partly specified) | 0% | 0% | 0% | -4% | 2% | 0% | 8% | 12% | 11% | -12% | -11% | -9% | –
N=C(N)NCCC[C@H](NC(=O)[C@H](Cc1ccccc1)NC(=O)[C@@H]1CCCN1C(=O)CCCc1ccccc1)C(=O)O | 2% | 1.7% | -1.7% | 1% | 0.3% | -0.7% | 5.3% | 4% | -1.7% | -5.7% | 1% | -3.7% | –
CC(Cc1ccccc1)(NC(=O)[C@@H]1CCCN1C(=O)CCc1ccccc1)C(=O)N[C@@H](CCCN=C(N)N)C(=O)O (stereo partly specified) (Hydrocinnamoyl-Pro-[ξαMeF]-Arg-OH) | 8% | 1% | -1% | -2% | -3% | 1% | 5% | 2% | 1% | -7% | 0% | -5% | –
CC(Cc1ccccc1)(NC(=O)[C@@H]1CCCN1)C(=O)N[C@@H](CCCN=C(N)N)C(=O)O (stereo partly specified) (H-Pro-[ξαMeF]-Arg-OH) | -0.7% | 0% | 0% | 1% | -0.3% | -0.7% | 1.3% | 9.3% | 7.3% | 0.3% | -5.3% | -7.3% | –
CC(Cc1ccccc1)(NC(=O)[C@@H]1CCCN1C(=O)CCCCc1ccccc1)C(=O)N[C@@H](CCCN=C(N)N)C(=O)O (stereo partly specified) | -1% | -1% | 6% | 1% | 3% | 1% | 4% | 1% | 3% | -2% | -2% | 1% | –
CC(Cc1ccccc1)(NC(=O)[C@@H]1CCCN1)C(=O)N1CCC[C@H]1C(=O)O (stereo partly specified) (H-Pro-[ξαMeF]-Pro-OH) | 0% | 0% | 0% | 1% | 0% | -3% | 0% | 0% | 8% | 1% | -10% | 0% | –
